According to ChEMBL document CHEMBL1145129, “Design, synthesis, and anticancer properties of 4,4'-dihydroxybenzophenone-2,4-dinitrophenylhydrazone and analogues” (J Med Chem, 2003):
Values after ≈ are worked out from the molar mass of the structure shown.

Key:
[1] = In vitro cytotoxicity in FDCP-1 cell line; details: Mus musculus, FDC-P1
[2] = In vitro cytotoxicity in estrogen receptor positive progesterone receptor negative Human breast tumor cells; (>5, 0.5); format: functional, cell-based
[3] = In vitro cytotoxicity in B 16 F10 cell line; details: Mus musculus, B16-F10
[4] = species: Homo sapiens; assay: In vitro cytotoxicity in Human ovary tumor cells; (3+/-3, 4.2+/-4); format: functional; details: Female gonad
[5] = tested on: MDA-MB-435; assay: In vitro cytotoxicity in MDA-MB-435 cell line; format: functional, cell-based; details: Homo sapiens
Summary of the method: (§1)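 Established tumor lines kept in RPMI-1640 with 10% fetal calf serum and penicillin/streptomycin at 36 °C, 10% CO₂. Seeded 2000–3000 cells/well; hydrazone-containing medium added after 18 h, then 36 h further culture. Viable cells read by MTT absorbance at 570 nm; cytostasis (%) = (1 − A_treated/A_control) × 100.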

[6] = In vitro cytotoxicity in estrogen receptor and progesterone receptor negative Human breast tumor cells; (5+/-2, 0.2+/-0.3); format: functional, cell-based
[7] = In vitro cytotoxicity in estrogen receptor negative progesterone receptor positive Human breast tumor cells; (3+/-2, 0.4+/-0.1); format: functional, cell-based
[8] = species: Homo sapiens; assay: In vitro cytotoxicity in Human lung tumor cells; (5+/-5, 6+/-5); format: functional
[9] = tested on: Colon carcinoma cell; assay: In vitro cytotoxicity in Human colon tumor cells; (>12+/-4, >12+/-5); format: functional, cell-based
[10] = In vitro cytotoxicity in SN 12 PM6 cell line; format: functional, cell-based; details: Homo sapiens
Summary of the method: as §1

[11] = tested on: breast cancer cells (Homo sapiens); assay: In vitro cytotoxicity in estrogen receptor and progesterone receptor positive Human breast tumor cells; (2.5+/-0.9, 0.5+/-1)
[12] = In vitro cytotoxicity in KM 12 SM cell line; format: functional; details: Homo sapiens, KM12
Summary of the method: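 Established lines kept in RPMI-1640 with 10% fetal calf serum and penicillin/streptomycin at 36 °C, 10% CO₂. Cells seeded at 2000–3000 cells/well, hydrazones added at several concentrations after 18 h, and exposed a further 36 h. Viable cells read by MTT absorbance at 570 nm; cytostasis (%) = (1 − A/B)×100 against untreated control.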

[13] = tested on: Melanoma tumor cell line; assay: In vitro cytotoxicity in Human melanoma tumor cells; (5+/-4, >10); format: functional, cell-based
[14] = tested on: Melanoma tumor cell line; assay: In vitro cytotoxicity against Human melanoma tumor cells.; format: functional, cell-based
Summary of the method: (§2)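 Fresh surgical human tumor specimens minced to ≤0.1 mm fragments in RPMI-1640 with 10% FBS, streptomycin and penicillin (10⁶–10⁸ cells/mL), explanted into slide flasks. Exposed 24 h at 37 °C, 5% CO₂, to test agent 0.1–20 μg/mL (≥5 doses over 3 logs), in duplicate. Washed, recultured 7–14 days, fixed, HPF cell counts vs control; IC50 (SD) from percent growth.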

[15] = In vitro cytotoxicity in Human breast tumor cells; format: functional, cell-based
Summary of the method: as §2

[16] = In vitro cytotoxicity in KM 12L4 cell line; format: functional, cell-based; details: Homo sapiens
Summary of the method: as §1

[17] = In vitro cytotoxicity in K 1735 M2 cell line; format: functional
[18] = tested on: Colon carcinoma cell; assay: In vitro cytotoxicity was tested in human colon tumor cells; format: functional, cell-based
Summary of the method: as §2

[19] = species: Homo sapiens; assay: In vitro cytotoxicity against Human lung tumor cells.; format: functional
Summary of the method: as §2

[20] = species: Homo sapiens; assay: In vitro cytotoxicity in Human ovary tumor cells; format: functional; details: Female gonad
Summary of the method: as §2

[21] = tested on: Melanoma tumor cell line; assay: In vitro cytotoxicity against Human melanoma tumor cells; Not available.; format: functional, cell-based
Summary of the method: as §2

[22] = In vitro cytotoxicity in KM 12 C cell line; format: functional; details: Homo sapiens, KM12C
Summary of the method: as §1

[23] = In vitro cytotoxicity in MDA-MB-435/lung met cell line; format: functional; details: Homo sapiens
Summary of the method: as §1

[24] = species: Homo sapiens; assay: In vitro cytotoxicity against Human lung tumor cells; Not available.; format: functional
Summary of the method: as §2

SMILES | IC50 [1] [µg/mL] | IC50 [3] [µg/mL] | IC50 [5] [µg/mL] | IC50 [10] [µg/mL] | IC50 [12] [µg/mL] | IC50 [15] [µg/mL] | IC50 [16] [µg/mL] | IC50 [17] [µg/mL] | IC50 [18] [µg/mL] | IC50 [19] [µg/mL] | IC50 [21] | other results
O=[N+]([O-])c1ccc(NN=C(c2ccc(O)cc2)c2ccc(O)cc2)c([N+](=O)[O-])c1 [SIVIFENE] | 9.1 (≈ 23.1 µM) | 1 (≈ 2.54 µM) | 2.1 (≈ 5.33 µM) | 4 (≈ 10.1 µM) | 5.4 (≈ 13.7 µM) | – | – | – | – | – | – | IC50 [2]: > 10 µg/mL; IC50 [4]: 12.3 µg/mL (≈ 31.2 µM); IC50 [6]: 12.6 µg/mL (≈ 32 µM); IC50 [7]: > 10 µg/mL; IC50 [8]: 4.9 µg/mL (≈ 12.4 µM); IC50 [9]: 15.2 µg/mL (≈ 38.5 µM); IC50 [11]: 3.5 µg/mL (≈ 8.88 µM); IC50 [13]: 7 µg/mL (≈ 17.8 µM)
CC(=O)Oc1cccc2c(/N=N/c3ccc([N+](=O)[O-])cc3[N+](=O)[O-])c3cccc(OC(C)=O)c3c(O)c12 | – | – | 0.041 (≈ 0.0813 µM) | 0.021 (≈ 0.0416 µM) | – | 0.04 (≈ 0.0793 µM) | 0.07 (≈ 0.139 µM) | 0.042 (≈ 0.0833 µM) | 0.16 (≈ 0.317 µM) | 0.1 (≈ 0.198 µM) | – | IC50 [14]: 0.07 µg/mL (≈ 0.139 µM); IC50 [20]: 0.3 µg/mL (≈ 0.595 µM)
O=[N+]([O-])c1ccc(/N=N/c2c3cccc(O)c3c(O)c3c(O)cccc23)c([N+](=O)[O-])c1 | – | – | 0.02 (≈ 0.0476 µM) | 0.03 (≈ 0.0714 µM) | 0.05 (≈ 0.119 µM) | 0.03 (≈ 0.0714 µM) | 0.02 (≈ 0.0476 µM) | 0.02 (≈ 0.0476 µM) | 0.03 (≈ 0.0714 µM) | 0.12 (≈ 0.285 µM) | Not Active | IC50 [22]: 0.03 µg/mL (≈ 0.0714 µM); IC50 [23]: 0.03 µg/mL (≈ 0.0714 µM)
COc1ccc2c(=NNc3ccc([N+](=O)[O-])cc3[N+](=O)[O-])c3ccc(OC)cc3oc2c1 | 0.95 (≈ 2.18 µM) | 0.44 (≈ 1.01 µM) | 0.41 (≈ 0.94 µM) | 0.62 (≈ 1.42 µM) | – | > 5 | 1.57 (≈ 3.6 µM) | 0.64 (≈ 1.47 µM) | – | – | Not Active | IC50 [24]: Not Active
